In ChEMBL document CHEMBL1137702, “Identification of hydrolytically stable and selective P2Y(1) receptor agonists” (Eur J Med Chem, 2009) one finds Activity data, which are given here for five molecules.

Active and inactive are the calls of the source. The calls are words filed in the database; no cut-off is given here.

Assay [1] addresses T1, Ectonucleoside triphosphate diphosphohydrolase 2 (Homo sapiens) (UniProt Q9Y5L3).
T1 sequence (whole entry): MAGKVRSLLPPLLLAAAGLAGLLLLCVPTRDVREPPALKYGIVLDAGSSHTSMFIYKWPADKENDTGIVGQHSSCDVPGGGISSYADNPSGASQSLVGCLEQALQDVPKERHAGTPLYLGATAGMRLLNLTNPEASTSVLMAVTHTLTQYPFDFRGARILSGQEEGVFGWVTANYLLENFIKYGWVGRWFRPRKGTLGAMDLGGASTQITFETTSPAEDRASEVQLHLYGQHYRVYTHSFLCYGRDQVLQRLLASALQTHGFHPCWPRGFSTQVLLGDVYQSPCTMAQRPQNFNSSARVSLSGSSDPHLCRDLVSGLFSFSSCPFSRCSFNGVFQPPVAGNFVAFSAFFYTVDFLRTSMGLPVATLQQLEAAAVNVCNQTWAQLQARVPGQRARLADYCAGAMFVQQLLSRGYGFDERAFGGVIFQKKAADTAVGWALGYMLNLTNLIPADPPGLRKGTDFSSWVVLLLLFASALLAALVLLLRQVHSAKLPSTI
The experiment in a line: Activity of human NTPDase 2 expressed in human 293T cells assessed as drug hydrolysis at 100 uM after 20 mins relative to ATP. The format is cell-based. On the set-up: scale not given: the % may be the effect or the level left. In a few lines: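 Human NTPDase1, 2, 3 or 8 in crude extracts of transfected 293T cells, pre-incubated 3 min at 37 °C in Tris-Ringer buffer pH 7.4. […] Untransfected-cell extract activity subtracted.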

Assay [2] addresses T2, Ectonucleotide pyrophosphatase/phosphodiesterase family member 3 (Homo sapiens) (UniProt O14638).
T2 sequence (whole entry): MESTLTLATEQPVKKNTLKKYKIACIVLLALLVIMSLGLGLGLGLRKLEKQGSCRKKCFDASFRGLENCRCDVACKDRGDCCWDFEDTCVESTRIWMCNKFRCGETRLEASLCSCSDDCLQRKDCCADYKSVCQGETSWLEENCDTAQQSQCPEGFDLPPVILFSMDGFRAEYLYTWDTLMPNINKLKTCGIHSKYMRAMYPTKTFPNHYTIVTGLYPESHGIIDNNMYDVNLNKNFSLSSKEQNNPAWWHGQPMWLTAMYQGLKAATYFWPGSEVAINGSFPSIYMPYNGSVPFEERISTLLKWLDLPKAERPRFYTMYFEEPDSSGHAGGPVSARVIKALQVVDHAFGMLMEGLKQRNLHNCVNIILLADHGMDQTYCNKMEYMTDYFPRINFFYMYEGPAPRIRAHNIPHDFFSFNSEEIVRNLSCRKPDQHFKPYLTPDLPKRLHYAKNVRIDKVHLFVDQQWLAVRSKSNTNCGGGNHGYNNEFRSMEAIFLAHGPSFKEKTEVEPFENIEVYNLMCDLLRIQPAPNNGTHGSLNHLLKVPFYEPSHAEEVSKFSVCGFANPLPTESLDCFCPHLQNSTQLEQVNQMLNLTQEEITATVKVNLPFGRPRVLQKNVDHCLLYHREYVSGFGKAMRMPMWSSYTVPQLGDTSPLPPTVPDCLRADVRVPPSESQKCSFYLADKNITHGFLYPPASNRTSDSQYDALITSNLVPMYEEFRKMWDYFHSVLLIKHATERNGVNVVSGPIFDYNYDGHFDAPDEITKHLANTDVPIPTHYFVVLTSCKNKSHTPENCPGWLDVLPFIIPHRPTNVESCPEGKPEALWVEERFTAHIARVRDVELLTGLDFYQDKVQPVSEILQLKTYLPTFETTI
Put plainly: Activity of human NPP3 expressed in human 293T cells assessed as drug hydrolysis at 100 uM after 20 mins by reverse-phase HPLC relative to p-nitrophenyl-thymidine-5-monophosphate. The format is cell-based. More on the design: scale not given: the % may be the effect or the level left. In a few lines:
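Crude extract of 293T cells transfected with human NPP1 or NPP3, pre-incubated 3 min at 37 °C in 1 mM CaCl2, 140 mM NaCl, 5 mM KCl, 50 mM Tris pH 8.5. Substrate at 100 µM final for 20 min, stopped in ice-cold perchloric acid and neutralized with KOH. Loss of analogue quantified by reverse-phase HPLC with ion-pair phosphate mobile phase pH 7.0. pnp-TMP (p-nitrophenol at 410 nm) served as the 100% reference.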

Assay [3] addresses P2Y purinoceptor 1 (Meleagris gallopavo) (UniProt P49652). The experiment in a line: Antagonist activity at turkey P2Y1 receptor expressed in human 1321N1 cells assessed as inhibition of 2-MeS-ADP-induced increase in intracellular calcium concentration by dual-excitation spectrofluorimetric analysis. Format: functional, cell-based. In a few lines:
(§1)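 Fura-2-loaded suspensions of stably transfected 1321N1 cells were assayed at 37 °C in HEPES-buffered saline pH 7.4 with 1 mM Ca2+ and Mg2+. […] [Ca2+]i was read by dual-excitation spectrofluorometry.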
In general terms: Calcium assays in cells follow changes in intracellular calcium, usually with a dye or a luminescent sensor.

Assay [4] addresses P2Y purinoceptor 6 (Rattus norvegicus) (UniProt Q63371). Put plainly: Antagonist activity at rat P2Y6 receptor expressed in human 1321N1 cells assessed as inhibition of UDP-induced increase in intracellular calcium concentration by dual-excitation spectrofluorimetric analysis. The format is functional, cell-based. In a few lines:
as §1

Assay [5] deals with T3, Ectonucleotide pyrophosphatase/phosphodiesterase family member 1 (Homo sapiens) (UniProt P22413).
T3 sequence (whole entry): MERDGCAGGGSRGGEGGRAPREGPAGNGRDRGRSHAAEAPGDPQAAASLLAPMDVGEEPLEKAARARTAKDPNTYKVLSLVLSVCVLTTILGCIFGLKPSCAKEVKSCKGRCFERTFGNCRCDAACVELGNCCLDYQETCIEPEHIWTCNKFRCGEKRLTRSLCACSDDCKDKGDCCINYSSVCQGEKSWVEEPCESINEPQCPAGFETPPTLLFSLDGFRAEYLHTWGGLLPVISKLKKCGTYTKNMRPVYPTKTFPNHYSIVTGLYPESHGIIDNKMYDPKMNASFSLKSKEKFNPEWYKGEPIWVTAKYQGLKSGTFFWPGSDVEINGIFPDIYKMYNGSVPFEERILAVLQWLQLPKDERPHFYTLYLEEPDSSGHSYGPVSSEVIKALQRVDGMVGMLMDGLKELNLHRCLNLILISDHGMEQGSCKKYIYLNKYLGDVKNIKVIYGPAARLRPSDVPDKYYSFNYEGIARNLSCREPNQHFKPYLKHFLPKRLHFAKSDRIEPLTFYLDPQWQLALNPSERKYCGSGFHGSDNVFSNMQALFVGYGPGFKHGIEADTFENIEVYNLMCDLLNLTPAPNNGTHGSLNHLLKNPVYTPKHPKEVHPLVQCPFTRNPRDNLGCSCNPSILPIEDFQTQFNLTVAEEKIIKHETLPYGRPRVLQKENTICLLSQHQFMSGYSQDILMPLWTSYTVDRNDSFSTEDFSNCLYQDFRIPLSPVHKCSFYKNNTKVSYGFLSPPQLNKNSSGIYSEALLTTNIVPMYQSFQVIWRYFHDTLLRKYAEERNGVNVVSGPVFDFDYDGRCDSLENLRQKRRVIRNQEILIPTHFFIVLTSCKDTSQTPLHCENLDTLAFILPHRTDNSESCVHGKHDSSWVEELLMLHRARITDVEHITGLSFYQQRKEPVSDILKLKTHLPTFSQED
Put plainly: Inhibition of human NPP1 expressed in human 293T cells. The format is cell-based.

P2Y purinoceptor 1 (Meleagris gallopavo), sequence (P49652 whole entry): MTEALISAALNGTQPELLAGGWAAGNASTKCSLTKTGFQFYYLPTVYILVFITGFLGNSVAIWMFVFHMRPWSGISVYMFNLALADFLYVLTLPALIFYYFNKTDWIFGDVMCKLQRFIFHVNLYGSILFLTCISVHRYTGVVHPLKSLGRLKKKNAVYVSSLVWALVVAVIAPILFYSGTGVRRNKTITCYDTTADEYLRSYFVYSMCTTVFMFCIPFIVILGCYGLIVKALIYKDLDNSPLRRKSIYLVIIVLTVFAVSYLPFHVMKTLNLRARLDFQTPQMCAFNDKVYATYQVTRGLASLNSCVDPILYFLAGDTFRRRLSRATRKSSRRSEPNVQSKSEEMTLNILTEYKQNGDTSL
P2Y purinoceptor 6 (Rattus norvegicus), sequence (Q63371 whole entry): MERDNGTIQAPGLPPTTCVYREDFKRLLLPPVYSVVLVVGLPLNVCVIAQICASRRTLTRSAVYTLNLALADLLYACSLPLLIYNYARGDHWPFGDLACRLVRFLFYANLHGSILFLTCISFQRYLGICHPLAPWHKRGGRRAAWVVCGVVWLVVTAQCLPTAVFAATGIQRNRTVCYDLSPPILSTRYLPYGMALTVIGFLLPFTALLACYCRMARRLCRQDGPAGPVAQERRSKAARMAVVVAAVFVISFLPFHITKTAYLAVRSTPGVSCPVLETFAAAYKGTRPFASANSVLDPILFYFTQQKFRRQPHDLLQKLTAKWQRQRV

As to `CSc1nc(N)c2ncn([C@@H]3O[C@H](COP(=O)(O)OP(=O)(O)CP(=O)(O)O)[C@@H](O)[C@H]3O)c2n1`, the Activity is 2% in assay [1] and 10% in assay [2]. In addition, the result in assay [3], in assay [4] and in assay [5] was inactive.

For the molecule `BP(=O)(OC[C@H]1O[C@@H](n2cnc3c(N)ncnc32)[C@H](O)[C@@H]1O)OP(=O)(O)CP(=O)(O)O` (some centres undefined), the Activity in assay [1] is 1%; in assay [2] it was 0%. Besides, the result in assay [4] and in assay [5] was inactive.

As for `BP(=O)(OC[C@H]1O[C@@H](n2cnc3c(N)nc(SC)nc32)[C@H](O)[C@@H]1O)OP(=O)(O)CP(=O)(O)O` (single isomer, unassigned; diastereomer B), the Activity in assay [1] is 1%; in assay [2] it was 0%. The result in assay [3], in assay [4] and in assay [5] was inactive.

In the case of `BP(=O)(OC[C@H]1O[C@@H](n2cnc3c(N)ncnc32)[C@H](O)[C@@H]1O)OP(=O)(O)CP(=O)(O)O` (single isomer, unassigned; diastereomer B), the Activity was 0% in assay [1] and 3% in assay [2]. Moreover, the result in assay [3], in assay [4] and in assay [5] was inactive.

Take `BP(=O)(OC[C@H]1O[C@@H](n2cnc3c(N)nc(SC)nc32)[C@H](O)[C@@H]1O)OP(=O)(O)CP(=O)(O)O` (single isomer, unassigned; diastereomer A): the figures for the Activity in assay [1] and in assay [2] were 1% and 9.9%, respectively. Also, the result in assay [3], in assay [4] and in assay [5] was inactive.
